From ChEMBL document CHEMBL4480371, “Benzoflavone derivatives as potent antihyperuricemic agents” (Medchemcomm, 2019)
Activity calls are given as the source filed them. The calls are words filed in the database; no cut-off is given here.

What was measured:
[1] = Antioxidant activity assessed as DPPH radical scavenging activity shaken for 1 min and incubated under dark condition for 30 mins by spectrophotometric analysis; assay type: functional
In short: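 DPPH at 0.004% w/v and compounds were made in methanol, mixed 1.5 mL to 1 mL, shaken 1 min at 37 °C, then kept 30 min in the dark. Absorbance was read at 517 nm and % scavenging calculated against a DPPH-plus-methanol control. […] Triplicate, mean.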

[2] = molecular target: T1, Xanthine dehydrogenase/oxidase (Bos taurus, UniProt P80457); test: Inhibition of bovine milk xanthine oxidase using xanthine as substrate preincubated for 5 mins followed by substrate addition by UV-visible spectrophotometry
T1 sequence (P80457 whole entry): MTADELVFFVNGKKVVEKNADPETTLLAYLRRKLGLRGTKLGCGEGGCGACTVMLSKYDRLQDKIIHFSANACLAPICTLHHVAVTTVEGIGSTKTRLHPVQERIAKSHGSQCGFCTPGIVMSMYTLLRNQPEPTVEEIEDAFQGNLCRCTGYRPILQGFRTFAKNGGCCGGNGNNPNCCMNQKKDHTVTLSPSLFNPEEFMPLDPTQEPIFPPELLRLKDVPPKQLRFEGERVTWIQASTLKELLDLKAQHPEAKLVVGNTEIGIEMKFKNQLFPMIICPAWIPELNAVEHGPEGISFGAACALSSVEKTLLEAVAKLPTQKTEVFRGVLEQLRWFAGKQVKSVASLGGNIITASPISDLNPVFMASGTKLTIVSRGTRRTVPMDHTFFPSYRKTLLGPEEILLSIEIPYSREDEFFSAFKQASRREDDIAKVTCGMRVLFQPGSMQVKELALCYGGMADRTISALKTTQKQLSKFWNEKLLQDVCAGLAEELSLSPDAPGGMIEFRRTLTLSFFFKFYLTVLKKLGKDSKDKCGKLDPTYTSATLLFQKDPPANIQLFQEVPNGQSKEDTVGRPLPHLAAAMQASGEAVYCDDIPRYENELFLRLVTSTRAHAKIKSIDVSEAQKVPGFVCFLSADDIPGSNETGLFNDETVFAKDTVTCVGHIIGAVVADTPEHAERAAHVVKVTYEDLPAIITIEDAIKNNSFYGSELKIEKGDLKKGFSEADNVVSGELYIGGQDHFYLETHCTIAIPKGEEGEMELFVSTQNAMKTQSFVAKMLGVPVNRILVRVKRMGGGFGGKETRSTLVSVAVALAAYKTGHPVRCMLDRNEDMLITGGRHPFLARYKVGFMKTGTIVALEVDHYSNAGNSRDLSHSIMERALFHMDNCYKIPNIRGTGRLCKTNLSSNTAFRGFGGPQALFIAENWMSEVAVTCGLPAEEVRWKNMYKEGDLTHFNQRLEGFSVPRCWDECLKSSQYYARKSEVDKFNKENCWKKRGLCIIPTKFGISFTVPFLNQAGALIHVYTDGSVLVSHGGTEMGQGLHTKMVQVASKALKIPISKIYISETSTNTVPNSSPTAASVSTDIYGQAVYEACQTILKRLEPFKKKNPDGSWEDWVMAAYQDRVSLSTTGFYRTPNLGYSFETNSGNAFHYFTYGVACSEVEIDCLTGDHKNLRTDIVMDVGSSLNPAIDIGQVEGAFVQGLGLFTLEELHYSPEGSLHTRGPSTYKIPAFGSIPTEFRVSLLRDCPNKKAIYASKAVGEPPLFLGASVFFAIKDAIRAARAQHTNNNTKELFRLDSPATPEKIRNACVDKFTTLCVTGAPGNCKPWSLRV

Mus musculus [3] = test: Anti-hyperuricemic effect in Swiss albino mouse model of potassium oxonate-induced hyperuricemia model assessed as serum uric acid level at 10 mg/kg, po treated 1 hr post potassium oxonate addition and measured after 30 mins by ERBA method (reference value: 5.9 +/- 0.42 mg/dl); assay type: functional
Mus musculus [4] = test: Anti-hyperuricemic effect in Swiss albino mouse model of potassium oxonate-induced hyperuricemia model assessed as reduction in serum uric acid level treated orally 1 hr post potassium oxonate addition and measured after 30 mins by ERBA method; assay type: functional, organism-based
In short: (§1)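 Male Swiss albino mice, […], 25–30 g, n = 6 per group, fasted 6 h from feed. Xanthine 500 mg/kg was given orally, then potassium oxonate 300 mg/kg ip 30 min later, both in 0.5% CMC. Compounds were dosed orally 1 h after oxonate. Retro-orbital blood was drawn 2 h after PO+Xn, and serum uric acid was read by kit at 505 nm (5 min, 37 °C). Mean ± S.E.M., ANOVA/Tukey.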

Mus musculus [5] = test: Anti-hyperuricemic effect in Swiss albino mouse model of potassium oxonate-induced hyperuricemia model assessed as serum uric acid level at 1 to 10 mg/kg, po treated 1 hr post potassium oxonate addition and measured after 30 mins by ERBA method (reference value: 5.9 +/- 0.42 mg/dl); assay type: functional; in short: as §1
Mus musculus [6] = test: Anti-hyperuricemic effect in Swiss albino mouse model of potassium oxonate-induced hyperuricemia model assessed as serum uric acid level at 5 mg/kg, po treated 1 hr post potassium oxonate addition and measured after 30 mins by ERBA method (reference value: 5.9 +/- 0.42 mg/dl); assay type: functional; in short: as §1
Mus musculus [7] = test: Anti-hyperuricemic effect in Swiss albino mouse model of potassium oxonate-induced hyperuricemia model assessed as reduction in serum uric acid level at 0.55 mg/kg, po treated 1 hr post potassium oxonate addition and measured after 30 mins by ERBA method; assay type: functional, organism-based; settings: 0.5 mg/kg, in the assay text read “0.5 mg/kg” for “0.55 mg/kg”; in short: as §1
[8] = Acute toxicity in potassium oxonate-induced Swiss albino mouse hyperuricemic model assessed as induction of abnormal behavior at 2000 mg/kg, po measured after 24 hrs; settings: in vivo
[9] = molecular target: T1, Xanthine dehydrogenase/oxidase; test: Competitive mixed type inhibition of bovine milk xanthine oxidase using xanthine as substrate preincubated for 5 mins followed by substrate addition by UV-visible spectrophotomety based Lineweaver-Burk plot analysis; settings: cattle
In short: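 Bovine milk xanthine oxidase was assayed in 50 mM potassium phosphate (pH 7.6) at 25 °C, with uric acid formation followed at 293 nm. Enzyme was preincubated 5 min with inhibitor in 1% v/v DMSO, and the reaction was started with xanthine. Inhibition mode came from Lineweaver–Burk plots.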

Row | IC50 [1] [µM] | IC50 [2] [µM] | SMILES | also measured
1 | 10.1 | > 20 | O=c1cc(-c2cccc(F)c2)oc2c1ccc1ccccc12 | –
2 | > 20 | > 20 | O=c1cc(-c2ccccc2I)oc2ccc3ccccc3c12 | –
3 | > 20 | > 20 | O=c1cc(-c2cccc(F)c2)oc2ccc3ccccc3c12 | –
4 | > 20 | 14.7 | O=c1cc(-c2ccccc2F)oc2ccc3ccccc3c12 | –
5 | 10.9 | > 20 | O=c1cc(-c2cccc(Cl)c2Cl)oc2c1ccc1ccccc12 | –
6 | > 20 | > 20 | O=c1cc(-c2cccc(Br)c2)oc2ccc3ccccc3c12 | –
7 | 9.9 | 16.8 | O=c1cc(-c2ccccc2Br)oc2c1ccc1ccccc12 | –
8 | > 20 | 18.6 | O=c1cc(-c2cccc(Cl)c2Cl)oc2ccc3ccccc3c12 | –
9 | 5.98 | > 20 | O=c1cc(-c2cccc(Br)c2)oc2c1ccc1ccccc12 | –
10 | > 20 | 17.1 | O=c1cc(-c2ccccc2Br)oc2ccc3ccccc3c12 | –
11 | 8.24 | > 20 | O=c1cc(-c2cccc([N+](=O)[O-])c2)oc2c1ccc1ccccc12 | –
12 | 4.27 | 18.9 | COc1ccc(-c2cc(=O)c3ccc4ccccc4c3o2)cc1 | –
13 | 3.14 | 6.95 | O=c1cc(-c2cc(F)cc(F)c2)oc2c1ccc1ccccc12 | Activity (Mus musculus [4]): Dose-dependent effect; Activity (Mus musculus [5]): 1.8 to 2.8 mg/dL; inhibition (Mus musculus [7]): inactive
14 | 7.33 | 19.4 | O=c1cc(-c2ccccc2I)oc2c1ccc1ccccc12 | –
15 | > 20 | > 20 | COc1ccc(-c2cc(=O)c3c(ccc4ccccc43)o2)cc1 | –
16 | > 20 | 12.4 | O=c1cc(-c2ccc(F)cc2)oc2ccc3ccccc3c12 | –
17 | 15.6 | > 20 | O=c1cc(-c2ccccc2)oc2c1ccc1ccccc12 [ALPHA-NAPHTHOFLAVONE] | –
18 | > 20 | > 20 | O=c1cc(-c2cccc([N+](=O)[O-])c2)oc2ccc3ccccc3c12 | –
19 | > 20 | > 20 | Cc1ccc(-c2cc(=O)c3c(ccc4ccccc43)o2)cc1 | –
20 | 5.55 | > 20 | O=c1cc(-c2cc([N+](=O)[O-])cc([N+](=O)[O-])c2)oc2c1ccc1ccccc12 | –
21 | – | – | Oc1ncnc2[nH]ncc12 [ALLOPURINOL] | Activity (Mus musculus [3]): 1.8 mg/dL
22 | 0.35 | 8.93 | O=c1cc(-c2ccc(Br)cc2)oc2c1ccc1ccccc12 | Activity (Mus musculus [4]): Dose-dependent effect; Activity (Mus musculus [5]): 1.8 to 2.8 mg/dL; inhibition (Mus musculus [7]): inactive
23 | 6.5 | > 20 | Cc1ccc(-c2cc(=O)c3ccc4ccccc4c3o2)cc1 | –
24 | > 20 | > 20 | O=c1cc(-c2cccc(Cl)c2)oc2ccc3ccccc3c12 | –
25 | > 20 | > 20 | O=c1cc(-c2ccccc2)oc2ccc3ccccc3c12 [BETA-NAPHTHOFLAVONE] | –
26 | > 20 | > 20 | O=c1cc(-c2cc([N+](=O)[O-])cc([N+](=O)[O-])c2)oc2ccc3ccccc3c12 | –
27 | 7.75 | > 20 | O=c1cc(-c2cccc(Cl)c2)oc2c1ccc1ccccc12 | –
28 | – | – | Cc1nc(-c2ccc(OCC(C)C)c(C#N)c2)sc1C(=O)O [FEBUXOSTAT] | Activity (Mus musculus [6]): 1.5 mg/dL
29 | > 20 | 8.9 | O=c1cc(-c2ccc(Br)cc2)oc2ccc3ccccc3c12 | Activity (Mus musculus [4]): Dose-dependent effect; Activity (Mus musculus [5]): 1.8 to 2.8 mg/dL; Activity (Mus musculus [6]): Active; inhibition (Mus musculus [7]): inactive

Row | SMILES | IC50 [1] [µM] | IC50 [2] [µM] | also measured
30 | O=c1cc(-c2ccc(F)cc2)oc2c1ccc1ccccc12 | 0.83 | 0.62 | Activity (Mus musculus [3]): inactive; Activity (Mus musculus [4]): Dose-dependent effect
31 | O=c1cc(-c2cc(F)cc(F)c2)oc2ccc3ccccc3c12 | > 20 | 7.67 | Activity (Mus musculus [4]): Dose-dependent effect; Activity (Mus musculus [5]): 1.8 to 2.8 mg/dL; Activity (Mus musculus [6]): Active; inhibition (Mus musculus [7]): inactive; Activity [8]: Non-Toxic
32 | O=c1cc(-c2ccccc2F)oc2c1ccc1ccccc12 | 4.73 | 4.94 | Activity (Mus musculus [4]): Dose-dependent effect; Activity (Mus musculus [5]): 1.8 to 2.8 mg/dL; inhibition (Mus musculus [7]): inactive; Activity [8]: Non-Toxic
33 | O=c1cc(-c2ccc([N+](=O)[O-])cc2)oc2ccc3ccccc3c12 | > 20 | 5.21 | Activity (Mus musculus [3]): Active; Activity (Mus musculus [4]): Dose-dependent effect; inhibition (INH) [9]: Active
34 | O=c1cc(-c2ccc([N+](=O)[O-])cc2)oc2c1ccc1ccccc12 | 0.62 | 1.95 | Activity (Mus musculus [3]): inactive; Activity (Mus musculus [4]): Dose-dependent effect
